Measurements taken from ChEMBL document CHEMBL5058577, “EUbOPEN Chemogenomics Library 2 (Multiplex)” (2022).

System: U2OS
Experiment: Multiplex assay against U2OS
Assay type: toxicity, cell-based
Details: human
Method in brief: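 Live cells carried four stains from seeding: Hoechst33342, BioTracker Green Microtubule Cytoskeleton Dye, MitoTracker Red and Annexin V Alexa Fluor 680. They were imaged on a CQ1 microscope at 37°C and 5% CO2 after compound addition. Using CellPathfinder machine-learning gating, cells were split into Hoechst high-intensity objects or normal cells, normal cells into healthy, pyknosed or fragmented nuclei, and pyknosed cells into mitotic or apoptotic; tubulin, mitochondrial-mass and membrane-permeability phenotypes are per cents of healthy-nucleus cells.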

[1] = 12 h, 1 µM, compound concentration 1 uM, replicate 1
[2] = 12 h, 1 µM, compound concentration 1 uM, replicate 2
[3] = 12 h, 10 µM, compound concentration 10 uM, replicate 1
[4] = 12 h, 10 µM, compound concentration 10 uM, replicate 2
[5] = 24 h, 1 µM, compound concentration 1 uM, replicate 1
[6] = 24 h, 1 µM, compound concentration 1 uM, replicate 2
[7] = 24 h, 10 µM, compound concentration 10 uM, replicate 1
[8] = 24 h, 10 µM, compound concentration 10 uM, replicate 2
[9] = 48 h, 1 µM, compound concentration 1 uM, replicate 1
[10] = 48 h, 1 µM, compound concentration 1 uM, replicate 2
[11] = 48 h, 10 µM, compound concentration 10 uM, replicate 1
[12] = 48 h, 10 µM, compound concentration 10 uM, replicate 2

CCCCC(=O)N(Cc1ccc(-c2ccccc2-c2nnn[nH]2)cc1)[C@H](C(=O)O)C(C)C
Population Apoptotic (%) [1]: 85% | Population Fragmented Nuclei (%) [1]: 28% | Population Healthy Nuclei (%) [1]: 63% | Population Hoechst High Intensity Objects (%) [1]: 1% | Population Membrane Permeable-Phenotype (%) [1]: 8% | Population Mitochondria Different-Phenotype (%) [1]: 3% | Population Mitotic Cells (%) [1]: 14% | Population Normal (%) [1]: 98% | Population Pyknosed Nuclei (%) [1]: 8% | Population Tubulin-Different-Phenotype (%) [1]: 4% | Total Cell Count [1]: 259 | Population Apoptotic (%) [2]: 100% | Population Fragmented Nuclei (%) [2]: 15% | Population Healthy Nuclei (%) [2]: 79% | Population Hoechst High Intensity Objects (%) [2]: 3% | Population Membrane Permeable-Phenotype (%) [2]: 9% | Population Mitochondria Different-Phenotype (%) [2]: 5% | Population Mitotic Cells (%) [2]: 0% | Population Normal (%) [2]: 96% | Population Pyknosed Nuclei (%) [2]: 4% | Population Tubulin-Different-Phenotype (%) [2]: 2% | Total Cell Count [2]: 130 | Population Apoptotic (%) [3]: 75% | Population Fragmented Nuclei (%) [3]: 35% | Population Healthy Nuclei (%) [3]: 55% | Population Hoechst High Intensity Objects (%) [3]: 1% | Population Membrane Permeable-Phenotype (%) [3]: 3% | Population Mitochondria Different-Phenotype (%) [3]: 2% | Population Mitotic Cells (%) [3]: 25% | Population Normal (%) [3]: 98% | Population Pyknosed Nuclei (%) [3]: 9% | Population Tubulin-Different-Phenotype (%) [3]: 2% | Total Cell Count [3]: 218 | Population Fragmented Nuclei (%) [4]: 24% | Population Healthy Nuclei (%) [4]: 71% | Population Hoechst High Intensity Objects (%) [4]: 0% | Population Membrane Permeable-Phenotype (%) [4]: 1% | Population Normal (%) [4]: 99% | Population Pyknosed Nuclei (%) [4]: 3% | Population Tubulin-Different-Phenotype (%) [4]: 0% | Total Cell Count [4]: 108 | Population Apoptotic (%) [5]: 86% | Population Fragmented Nuclei (%) [5]: 23% | Population Healthy Nuclei (%) [5]: 68% | Population Hoechst High Intensity Objects (%) [5]: 2% | Population Membrane Permeable-Phenotype (%) [5]: 5% | Population Mitochondria Different-Phenotype (%) [5]: 3% | Population Mitotic Cells (%) [5]: 13% | Population Normal (%) [5]: 97% | Population Pyknosed Nuclei (%) [5]: 7% | Population Tubulin-Different-Phenotype (%) [5]: 2% | Total Cell Count [5]: 289 | Population Apoptotic (%) [6]: 83% | Population Fragmented Nuclei (%) [6]: 10% | Population Healthy Nuclei (%) [6]: 77% | Population Hoechst High Intensity Objects (%) [6]: 6% | Population Membrane Permeable-Phenotype (%) [6]: 9% | Population Mitochondria Different-Phenotype (%) [6]: 6% | Population Mitotic Cells (%) [6]: 16% | Population Normal (%) [6]: 93% | Population Pyknosed Nuclei (%) [6]: 12% | Population Tubulin-Different-Phenotype (%) [6]: 7% | Total Cell Count [6]: 158 | Population Apoptotic (%) [7]: 82% | Population Fragmented Nuclei (%) [7]: 31% | Population Healthy Nuclei (%) [7]: 59% | Population Hoechst High Intensity Objects (%) [7]: 2% | Population Membrane Permeable-Phenotype (%) [7]: 3% | Population Mitochondria Different-Phenotype (%) [7]: 2% | Population Mitotic Cells (%) [7]: 17% | Population Normal (%) [7]: 97% | Population Pyknosed Nuclei (%) [7]: 8% | Population Tubulin-Different-Phenotype (%) [7]: 2% | Total Cell Count [7]: 272 | Population Apoptotic (%) [8]: 84% | Population Fragmented Nuclei (%) [8]: 22% | Population Healthy Nuclei (%) [8]: 67% | Population Hoechst High Intensity Objects (%) [8]: 0% | Population Membrane Permeable-Phenotype (%) [8]: 4% | Population Mitochondria Different-Phenotype (%) [8]: 8% | Population Mitotic Cells (%) [8]: 15% | Population Normal (%) [8]: 100% | Population Pyknosed Nuclei (%) [8]: 9% | Population Tubulin-Different-Phenotype (%) [8]: 6% | Total Cell Count [8]: 135 | Population Apoptotic (%) [9]: 86% | Population Fragmented Nuclei (%) [9]: 17% | Population Healthy Nuclei (%) [9]: 75% | Population Hoechst High Intensity Objects (%) [9]: 2% | Population Membrane Permeable-Phenotype (%) [9]: 5% | Population Mitochondria Different-Phenotype (%) [9]: 3% | Population Mitotic Cells (%) [9]: 13% | Population Normal (%) [9]: 97% | Population Pyknosed Nuclei (%) [9]: 7% | Population Tubulin-Different-Phenotype (%) [9]: 2% | Total Cell Count [9]: 397 | Population Apoptotic (%) [10]: 85% | Population Fragmented Nuclei (%) [10]: 20% | Population Healthy Nuclei (%) [10]: 68% | Population Hoechst High Intensity Objects (%) [10]: 3% | Population Membrane Permeable-Phenotype (%) [10]: 7% | Population Mitotic Cells (%) [10]: 15% | Population Normal (%) [10]: 96% | Population Pyknosed Nuclei (%) [10]: 10% | Population Tubulin-Different-Phenotype (%) [10]: 3% | Total Cell Count [10]: 201 | Population Apoptotic (%) [11]: 83% | Population Fragmented Nuclei (%) [11]: 22% | Population Healthy Nuclei (%) [11]: 70% | Population Hoechst High Intensity Objects (%) [11]: 1% | Population Membrane Permeable-Phenotype (%) [11]: 6% | Population Mitochondria Different-Phenotype (%) [11]: 2% | Population Mitotic Cells (%) [11]: 16% | Population Normal (%) [11]: 98% | Population Pyknosed Nuclei (%) [11]: 7% | Population Tubulin-Different-Phenotype (%) [11]: 2% | Total Cell Count [11]: 347 | Population Apoptotic (%) [12]: 87% | Population Fragmented Nuclei (%) [12]: 21% | Population Healthy Nuclei (%) [12]: 60% | Population Hoechst High Intensity Objects (%) [12]: 4% | Population Membrane Permeable-Phenotype (%) [12]: 4% | Population Mitochondria Different-Phenotype (%) [12]: 3% | Population Mitotic Cells (%) [12]: 12% | Population Normal (%) [12]: 95% | Population Pyknosed Nuclei (%) [12]: 17% | Population Tubulin-Different-Phenotype (%) [12]: 6% | Total Cell Count [12]: 188
